Laboratory results reported in ChEMBL document CHEMBL3853270, “Influence of Birch Bark Triterpenes on Keratinocytes and Fibroblasts from Diabetic and Nondiabetic Donors” (2016).
Active and inactive are the calls of the source. No cut-off for these calls is given here.

Legend:
Type in all cases: functional
[1] = system: Keratinocyte; assay: Effect on growth factor related gene expression in non-diabetic young human primary keratinocytes assessed as GDF15 mRNA levels at 1.96 uM after 6 hrs by qPCR analysis
In short: (§1)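 Primary human keratinocytes (nondiabetic young or adult, diabetic adult donors) were exposed to compound for 6 h, with 0.1% DMSO as solvent control. Total RNA came from 400 000 cells per sample and was assayed on a Fluidigm Biomark high-throughput qPCR chip. Results are fold change vs solvent control, from 2−4 independent experiments on two donors per group, with SD. Groups were compared by one-way ANOVA with Bonferroni post-test.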

[2] = Effect on wound healing activity in diabetic adult human primary keratinocytes assessed as upregulation of TNFalpha protein levels at 1.96 uM after 24 hrs by bead-based suspension array analysis; conditions: Keratinocyte
[3] = Effect on wound healing activity in diabetic adult human primary keratinocytes assessed as upregulation of MIF protein levels at 1.96 uM after 24 hrs by bead-based suspension array analysis; conditions: Keratinocyte
[4] = system: Keratinocyte; assay: Effect on cellular connection related gene expression in non-diabetic young human primary keratinocytes assessed as GJB2 mRNA levels at 1.96 uM after 6 hrs by qPCR analysis
[5] = system: Fibroblast; assay: Effect on growth factors related gene expression in diabetic adult human primary fibroblasts assessed as FGF2 mRNA levels at 9.81 uM after 6 hrs by qPCR analysis
In short: (§2)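 Primary human dermal fibroblasts (young or adult nondiabetic, adult diabetic donor) were treated for 6 h against a 0.1% DMSO solvent control. RNA from 320 000 cells per sample was measured by Fluidigm Biomark high-throughput qPCR. Values are fold change relative to solvent control, from four independent experiments, with SD. One-way ANOVA with Bonferroni post-test was applied.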

[6] = system: Keratinocyte; assay: Effect on MMP1 mRNA expression levels in non-diabetic young human primary keratinocytes at 1.96 uM after 6 hrs by qPCR analysis
In short: (§3)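 Primary keratinocytes from nondiabetic young and adult and diabetic adult donors; 400 000 cells per sample, 6 h exposure at 1.96 or 9.81 μM. RNA extracted and read on a high-throughput qPCR chip. Results are fold change versus 0.1% DMSO solvent control from 5−7 independent experiments over two donors per group, SD, one-way ANOVA with Bonferroni post-test.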

[7] = system: Keratinocyte; assay: Effect on pro-inflammatory related gene expression in non-diabetic adult human primary keratinocytes assessed as IL6 mRNA levels at 9.81 uM after 6 hrs by qPCR analysis
[8] = system: Fibroblast; assay: Effect on chemokines related gene expression in non-diabetic adult human primary fibroblasts assessed as IL8 mRNA levels at 1.96 uM after 6 hrs by qPCR analysis
[9] = system: Fibroblast; assay: Effect on chemokines related gene expression in non-diabetic young human primary fibroblasts assessed as WDR26 mRNA levels at 1.96 uM after 6 hrs by qPCR analysis; in short: as §2
[10] = system: Keratinocyte; assay: Effect on antiinflammatory related gene expression in non-diabetic adult human primary keratinocytes assessed as NFKBIA mRNA levels at 1.96 uM after 6 hrs by qPCR analysis; in short: as §3
[11] = Effect on wound healing activity in non-diabetic adult human primary fibroblasts assessed as upregulation of soluble TNFR1 protein levels at 1.96 uM after 24 hrs by bead-based suspension array analysis; conditions: Fibroblast
[12] = system: Keratinocyte; assay: Effect on growth factor related gene expression in non-diabetic young human primary keratinocytes assessed as PDGFB mRNA levels at 1.96 uM after 6 hrs by qPCR analysis; in short: as §1
[13] = system: Keratinocyte; assay: Effect on antiinflammatory related gene expression in diabetic adult human primary keratinocytes assessed as NFKBIA mRNA levels at 1.96 uM after 6 hrs by qPCR analysis; in short: as §3
[14] = system: Keratinocyte; assay: Effect on antioxidant related gene expression in diabetic adult human primary keratinocytes assessed as SOD2 mRNA levels at 1.96 uM after 6 hrs by qPCR analysis
[15] = system: Keratinocyte; assay: Effect on pro-inflammatory related gene expression in non-diabetic young human primary keratinocytes assessed as IL1R1 mRNA levels at 1.96 uM after 6 hrs by qPCR analysis
[16] = system: Keratinocyte; assay: Effect on cellular connection related gene expression in non-diabetic adult human primary keratinocytes assessed as CLDN4 mRNA levels at 1.96 uM after 6 hrs by qPCR analysis
[17] = system: Keratinocyte; assay: Effect on chemokines related gene expression in non-diabetic young human primary keratinocytes assessed as CXCL10 mRNA levels at 9.81 uM after 6 hrs by qPCR analysis; in short: as §1
[18] = system: Keratinocyte; assay: Effect on AQP3 mRNA expression levels in non-diabetic adult human primary keratinocytes at 9.81 uM after 6 hrs by qPCR analysis; in short: as §3
[19] = system: Fibroblast; assay: Effect on chemokines related gene expression in diabetic adult human primary fibroblasts assessed as WDR26 mRNA levels at 1.96 uM after 6 hrs by qPCR analysis
[20] = system: Fibroblast; assay: Effect on growth factor related gene expression in non-diabetic young human primary fibroblasts assessed as GDF15 mRNA levels at 9.81 uM after 6 hrs by qPCR analysis; in short: as §2
[21] = system: Keratinocyte; assay: Effect on chemokines related gene expression in non-diabetic adult human primary keratinocytes assessed as CXCL10 mRNA levels at 1.96 uM after 6 hrs by qPCR analysis
[22] = system: Fibroblast; assay: Effect on adhesion molecules related gene expression in non-diabetic adult human primary fibroblasts assessed as VCAM1 mRNA levels at 1.96 uM after 6 hrs by qPCR analysis
In short: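 Dermal fibroblasts from nondiabetic adult and diabetic adult donors, exposed for 6 h at 1.96 or 9.81 μM. ICAM-1 and VCAM-1 mRNA measured by standard qRT-PCR, n = 3. Fold change versus 0.1% DMSO control, SD, one-way ANOVA with Bonferroni post-test.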

[23] = system: Keratinocyte; assay: Effect on wound healing activity in diabetic adult human primary keratinocytes assessed as increase in soluble gp130 part of IL6 receptor protein levels at 1.96 uM after 24 hrs by bead-based suspension array analysis
[24] = system: Fibroblast; assay: Effect on transcription factor related gene expression in non-diabetic adult human primary fibroblasts assessed as JUN mRNA levels at 1.96 uM after 6 hrs by qPCR analysis
[25] = system: Fibroblast; assay: Effect on antioxidant related gene expression in non-diabetic young human primary fibroblasts assessed as NFE2L2 mRNA levels at 9.81 uM after 6 hrs by qPCR analysis
[26] = system: Keratinocyte; assay: Effect on pro-inflammatory related gene expression in non-diabetic young human primary keratinocytes assessed as IL6 mRNA levels at 9.81 uM after 6 hrs by qPCR analysis
[27] = Effect on wound healing activity in non-diabetic adult human primary keratinocytes assessed as upregulation of MIP1alpha protein levels at 1.96 uM after 24 hrs by bead-based suspension array analysis; conditions: Keratinocyte
[28] = system: Fibroblast; assay: Effect on transcription factor related gene expression in non-diabetic young human primary fibroblasts assessed as JUN mRNA levels at 9.81 uM after 6 hrs by qPCR analysis
[29] = system: Keratinocyte; assay: Effect on pro-inflammatory related gene expression in non-diabetic adult human primary keratinocytes assessed as IL1B mRNA levels at 1.96 uM after 6 hrs by qPCR analysis
[30] = system: Keratinocyte; assay: Effect on MMP1 mRNA expression levels in diabetic adult human primary keratinocytes at 1.96 uM after 6 hrs by qPCR analysis; in short: as §3
[31] = system: Fibroblast; assay: Effect on pro-inflammatory related gene expression in non-diabetic young human primary fibroblasts assessed as PTGS2 mRNA levels at 1.96 uM after 6 hrs by qPCR analysis

Structure (SMILES): C=C(C)[C@@H]1CC[C@]2(CO)CC[C@]3(C)[C@H](CC[C@@H]4[C@@]5(C)CC[C@H](O)C(C)(C)[C@@H]5CC[C@]43C)[C@@H]12 [BETULIN]
- fold change (FC) [1]: 1
- Activity [2]: Active
- Activity [3]: Active
- fold change (FC) [4]: 0.8
- fold change (FC) [5]: 1.6
- fold change (FC) [6]: 1
- fold change (FC) [7]: 24.1
- fold change (FC) [8]: 702
- fold change (FC) [9]: 1.1
- fold change (FC) [10]: 1.4
- Activity [11]: Active
- fold change (FC) [12]: 1.2
- fold change (FC) [13]: 1.2
- fold change (FC) [14]: 1.1
- fold change (FC) [15]: 0.9
- fold change (FC) [16]: 1
- fold change (FC) [17]: 1.7
- fold change (FC) [18]: 0.8
- fold change (FC) [19]: 1.2
- fold change (FC) [20]: 5.1
- fold change (FC) [21]: 2.9
- fold change (FC) [22]: 63
- Activity [23]: Active
- fold change (FC) [24]: 1.9
- fold change (FC) [25]: 1.4
- fold change (FC) [26]: 6
- Activity [27]: Active
- fold change (FC) [28]: 1.6
- fold change (FC) [29]: 0.8
- fold change (FC) [30]: 1.2
- fold change (FC) [31]: 10.9
